Laboratory results: ChEMBL document CHEMBL1122852, “Imidazo[1,5-d][1,2,4]triazines as potential antiasthma agents” (J Med Chem, 1985)
The source made the active and inactive calls. The rule behind the calls is not given here.

species: Mus musculus; test: Effective dose in mouse PCA test; type: functional; conditions: not given
Method in brief: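 Female CFW mice were passively sensitized with 50 µL of diluted homologous IgE-containing serum iv. Two days later compound was given po, 1 h before iv ovalbumin antigen plus Evans Blue dye. Mice were killed after 20 min, and each lesion area was scored as the product of two normal diameters.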

SMILES	ED50 [mg/kg]
Cn1c(=O)c2nc[nH]c2n(C)c1=O.O [THEOPHYLLINE]	140
CCCc1nc(C)c2c(CC)nnc(O)n12	146
CCCc1nnc(O)n2c(CCC)nc(C)c12	114
CCCc1nc(C)c2c(C)nnc(O)n12	109

species: Homo sapiens; test: Inhibitory activity against histamine release from antigen-challenged, sensitized human basophils; Fluorescent compound, obscuring the histamine assay; type: functional; conditions: not given
Method in brief: (§1)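 Histamine release was induced by antigen challenge of sensitized human basophils in vitro. Compounds were first screened at a single concentration. Those reducing release by more than 50% went on to concentration-response testing to estimate IC50. Values are given with standard error and number of experiments.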

SMILES	IC50
Cc1nnc(O)n2c(C)nc(C)c12	Fluoroescent compound, obscuring the histamine assay

species: Homo sapiens; test: Inhibitory activity against histamine release from antigen-challenged, sensitized human basophils; type: functional; conditions: Homo sapiens; method in brief: as §1

SMILES	IC50 [µM]
Cn1c(=O)c2nc[nH]c2n(C)c1=O.O [THEOPHYLLINE]	335
CCCc1nc(C)c2c(CC)nnc(O)n12	15.6
CCCc1nnc(O)n2c(CCC)nc(C)c12	16
CCCc1nc(C)c2c(C)nnc(O)n12	14
CCCc1nc(Br)c2c(Br)nnc(O)n12	48
Sc1nncc2cnc(-c3ccccc3)n12	> 48
CCCc1nc(C)c2c(C(C)C)nnc(SC)n12	> 48
c1ncn2c(N3CCCCC3)nncc12	> 48
COCc1nc(Br)c2cnnc(O)n12	> 48
CCCc1nc(C)c2cnnc(SCC(=O)OCC)n12	> 48
CCCc1nc(C)c2c(C(C)C)nnc(S)n12	> 48
CCCc1nc(C)c2c(C3CC3)nnc(O)n12	> 48
CCCc1ncc2cnnc(S)n12	> 48
Cc1nc(Cc2ccccc2)n2c(O)nncc12	> 48
Cc1ncc2cnnc(S)n12	> 48
CCCOc1ccccc1-c1ncc2cnnc(O)n12	> 48
CCCc1ncc2cnnc(O)n12	> 48
c1ncn2c(NC3CCCC3)nncc12	> 48
CSc1nnc(-c2ccccc2)c2c(C)nc(C(C)C)n12	> 48
Cc1ncn2c(NN)nncc12	> 48
CCCc1nc(C)c2c(C)nnc(SC)n12	> 48
Cc1ncn2c(NCc3ccco3)nncc12	> 48
Cc1ncn2c(S)nncc12	> 48
CCCc1nc(C)c2cnnc(S)n12	10
CCCc1nc(C)c2c(C)nn(CC(=O)OCC)c(=O)n12	> 48
CCOC(=O)Cn1ncc2cncn2c1=O	> 48
CCCC1NN=C(SC)n2c1cnc2C (stereo not drawn)	> 48

system: Cavia porcellus; test: Compound was evaluated in the guinea pig anaphylaxis test for in vivo activity; Inactive, treated 12/19, control 16/20; type: functional, organism-based; conditions: not given

SMILES	Activity
Cn1c(=O)c2[nH]cnc2n(C)c1=O	inactive
